Here are results for 18 molecules from ChEMBL document CHEMBL1135582, “Synthesis and structure-activity relationships of amide and hydrazide analogues of the cannabinoid CB(1) receptor antagonist N-(piperidinyl)- 5-(4-chlorophenyl)-1-(2,4-dichlorophenyl)-4-methyl-1H-pyrazole-3-carboxamide (SR141716)” (J Med Chem, 2002).

For assay [1], the species on record is Rattus norvegicus. Nature of the assay: Maximum concentration based on [35S]GTP-gamma-S binding assay in rat membranes. It counts as functional. A general note: Binding of GTPγS marks nucleotide exchange on a G protein.
Assay [2] can be described thus: Selectivity measured as CB2/CB1.
The species named for assay [3] is Rattus norvegicus. Nature of the assay: The effective concentration using [35S]GTP-gamma-S binding assay in rat membranes. It counts as functional.
Assay [4] has as its target T1, Cannabinoid receptor 1 (Rattus norvegicus, UniProt P20272). The assay is described as follows: Binding affinity in a competition assay by displacement of [3H]CP-55940 from Cannabinoid receptor 1 in rat whole brain membrane preparation. It counts as cell membranes. Background: In a radioligand displacement assay an active substance lowers the binding of a labelled ligand.

In assay [5] the target is T1, Cannabinoid receptor 1. Nature of the assay: Binding affinity in a competition assay by displacement of [3H]- SR-141716 from Cannabinoid receptor 1 in rat whole brain membrane preparation. It counts as cell membranes.
The target in the next assay is Cannabinoid receptor 2 (Homo sapiens, UniProt P34972). Nature of the assay: Binding affinity at cannabinoid receptor 2 in a competition assay with [3H]CP-55940 as radioligand.
Assay [6] addresses T2, Cannabinoid receptor (Mus musculus) (UniProt P47746+P47936). The assay is described as follows: Dissociation Constant in Mouse isolated vas deferens at 316 nM of compound using cannabinoid receptor agonist WIN-55 212-2 (95% confidence limits). Type of assay: functional, tissue-based. The gist of the method: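 Vasa deferentia from albino MF1 mice (26–44 g) in organ bath, electrically stimulated until twitch amplitude stable. Antagonist (DMSO vehicle) added 30 min before cumulative agonist additions at 5 min intervals, stimulating final 2 min of each. Inhibition relative to pre-agonist twitch; KB from single concentration ratio, (x − 1) = B/KB, via (2 + 2) parallel line assay; 95% confidence limits; n = 5 or 6.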

Assay [7] addresses T2, Cannabinoid receptor (Mus musculus). Nature of the assay: Dissociation Constant in Mouse isolated vas deferens at 316 nM of compound using cannabinoid receptor agonist WIN-55 212-2. Type of assay: functional, tissue-based. An outline of the steps: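 Vasa deferentia from MF1 mice (26–44 g) were electrically stimulated in an organ bath until twitches were stable. Percent twitch inhibition was measured. KB came from a single concentration ratio via (x−1)=B/KB, with ratios from (2+2) parallel line assays. Results are means with 95% confidence limits.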

The target is the same in assay [8]. The assay is described as follows: Dissociation Constant in Mouse isolated vas deferens at 31.6 nM of compound using cannabinoid receptor agonist WIN-55 212-2.

T1 sequence (P20272 whole entry): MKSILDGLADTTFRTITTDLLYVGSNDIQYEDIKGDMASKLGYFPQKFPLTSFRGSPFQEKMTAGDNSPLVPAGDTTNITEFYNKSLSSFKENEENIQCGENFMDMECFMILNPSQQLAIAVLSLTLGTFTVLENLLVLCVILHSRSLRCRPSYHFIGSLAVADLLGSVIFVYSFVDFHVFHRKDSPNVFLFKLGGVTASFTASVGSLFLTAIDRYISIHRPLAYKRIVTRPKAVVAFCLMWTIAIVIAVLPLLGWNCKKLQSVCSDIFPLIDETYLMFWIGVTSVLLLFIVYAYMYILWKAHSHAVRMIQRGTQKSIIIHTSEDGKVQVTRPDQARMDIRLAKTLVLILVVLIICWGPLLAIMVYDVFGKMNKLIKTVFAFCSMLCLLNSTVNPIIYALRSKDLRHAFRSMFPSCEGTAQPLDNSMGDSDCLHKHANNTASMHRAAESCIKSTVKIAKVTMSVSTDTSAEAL
T2 sequence (P47746 whole entry, looked up): as the sequence (P20272 whole entry) above, with E95D counted along it
T2 sequence (P47936 whole entry, looked up): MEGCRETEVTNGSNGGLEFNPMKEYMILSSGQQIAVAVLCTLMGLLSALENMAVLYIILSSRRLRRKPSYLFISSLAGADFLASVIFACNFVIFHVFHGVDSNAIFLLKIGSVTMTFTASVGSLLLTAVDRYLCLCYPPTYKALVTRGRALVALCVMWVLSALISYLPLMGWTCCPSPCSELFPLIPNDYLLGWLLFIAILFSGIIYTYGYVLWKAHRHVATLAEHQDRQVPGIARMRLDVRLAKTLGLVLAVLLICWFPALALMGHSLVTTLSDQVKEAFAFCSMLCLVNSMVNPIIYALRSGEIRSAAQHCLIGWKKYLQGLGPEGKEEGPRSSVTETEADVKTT
Sequence of Cannabinoid receptor 2 (P34972 whole entry): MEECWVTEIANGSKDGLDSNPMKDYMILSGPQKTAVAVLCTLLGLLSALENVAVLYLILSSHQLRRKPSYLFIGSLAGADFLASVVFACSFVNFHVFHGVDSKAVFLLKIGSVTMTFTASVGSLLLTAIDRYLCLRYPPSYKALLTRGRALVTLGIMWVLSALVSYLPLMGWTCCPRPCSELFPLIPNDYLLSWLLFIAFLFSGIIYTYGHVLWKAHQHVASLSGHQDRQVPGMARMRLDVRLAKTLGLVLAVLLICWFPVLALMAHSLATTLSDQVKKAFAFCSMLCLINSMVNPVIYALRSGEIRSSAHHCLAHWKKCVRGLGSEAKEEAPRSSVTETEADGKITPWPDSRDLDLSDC

Take `Cc1c(C(=O)NC(C)C)nn(-c2ccc(Cl)cc2Cl)c1-c1ccc(Cl)cc1`: the Emax in the assay filed under Rattus norvegicus [1] was -46.4. In [2], this molecule showed a Selectivity of 59. Besides, the EC50 (usually the concentration giving half of the maximal effect) in the assay listed under Rattus norvegicus [3] is 16 µM.
The molecule `CCNC(=O)c1nn(-c2ccc(Cl)cc2Cl)c(-c2ccc(Cl)cc2)c1C` showed an Emax in the assay filed under Rattus norvegicus [1] of -46.9. In assay [2], this molecule came in with a Selectivity of 67. This molecule yielded an EC50 in the assay listed under Rattus norvegicus [3] of 30.3 µM.
Molecule `Cc1c(C(=O)NCCCCO)nn(-c2ccc(Cl)cc2Cl)c1-c1ccc(Cl)cc1` gave an Emax in the assay listed under Rattus norvegicus [1] of -79.5. In the assay listed under Rattus norvegicus [3], the 50% effective concentration (EC50) amounted to 304 µM.
In the assay filed under Rattus norvegicus [1], `Cc1c(C(=O)NC2CCCCC2)nn(-c2ccc(Cl)cc2Cl)c1-c1ccc(Cl)cc1` returned an Emax of -22.1. For the same molecule, the Selectivity in assay [2] worked out at 93. Also, the response in the assay filed under Rattus norvegicus [3] was half-maximal at 26 µM (EC50).
On the same counts, the results for `Cc1c(C(=O)NN)nn(-c2ccc(Cl)cc2Cl)c1-c1ccc(Cl)cc1` are -71.7, 32 and 419 µM.
`Cc1c(C(=O)N[C@H](C)CO)nn(-c2ccc(Cl)cc2Cl)c1-c1ccc(Cl)cc1`: the Emax in the assay filed under Rattus norvegicus [1] is -83. The Ki (commonly a measure of affinity in units of concentration, obtained from inhibition or displacement) on Cannabinoid receptor 1 [4] worked out at 0.117 µM; at Cannabinoid receptor 1 [5], 0.0998 µM; at Cannabinoid receptor 2, 1.77 µM. Moreover, the Selectivity in assay [2] is 15. Also, a half-maximal effect in the assay listed under Rattus norvegicus [3] (EC50) was put at 292 µM.
Molecule `Cc1c(C(=O)N[C@@H](C)CO)nn(-c2ccc(Cl)cc2Cl)c1-c1ccc(Cl)cc1` had an Emax in the assay filed under Rattus norvegicus [1] of -83.8. The Ki worked out at 0.117 µM at Cannabinoid receptor 1 [4], 0.123 µM on Cannabinoid receptor 1 [5] and 5.9 µM at Cannabinoid receptor 2. In [2], this molecule registered a Selectivity of 50. In the assay filed under Rattus norvegicus [3], this molecule came in with an EC50 of 294 µM.
`CNNC(=O)c1nn(-c2ccc(Cl)cc2Cl)c(-c2ccc(Cl)cc2)c1C` returned an EC50 in the assay filed under Rattus norvegicus [3] of 12000 µM.
In the case of `Cc1c(C(=O)NN2CCOCC2)nn(-c2ccc(Cl)cc2Cl)c1-c1ccc(Cl)cc1`, the Emax in the assay filed under Rattus norvegicus [1] was -76.3. Also, in [6], the Kb was determined as 0.0125 µM. In addition, the Selectivity in assay [2] is 105. The molecule also displayed an EC50 in the assay listed under Rattus norvegicus [3] of 38.9 µM.
On to `Cc1c(C(=O)NCCO)nn(-c2ccc(Cl)cc2Cl)c1-c1ccc(Cl)cc1`, for which, in the assay filed under Rattus norvegicus [1], the Emax is -76.5. In assay [2], this molecule gave a Selectivity of 11. In the assay filed under Rattus norvegicus [3], this molecule showed an EC50 of 1670 µM.
The matching figures for `Cc1c(C(=O)NCCCO)nn(-c2ccc(Cl)cc2Cl)c1-c1ccc(Cl)cc1`: -83.3, 8 and 241 µM.
`CCCCNC(=O)c1nn(-c2ccc(Cl)cc2Cl)c(-c2ccc(Cl)cc2)c1C` yielded an Emax in the assay filed under Rattus norvegicus [1] of -38.5. The molecule also registered a Selectivity in assay [2] of 119. For the same molecule, the 50% effective concentration (EC50) in the assay filed under Rattus norvegicus [3] came out at 8.54 µM.
On the same counts, the results for `CCCNC(=O)c1nn(-c2ccc(Cl)cc2Cl)c(-c2ccc(Cl)cc2)c1C` are -35.7, 99 and 11.1 µM.
For the molecule `CCNNC(=O)c1nn(-c2ccc(Cl)cc2Cl)c(-c2ccc(Cl)cc2)c1C`, the midpoint of the response in the assay filed under Rattus norvegicus [3], the EC50, lay at 495 µM.
In turn, `Cc1c(C(=O)NO)nn(-c2ccc(Cl)cc2Cl)c1-c1ccc(Cl)cc1` gave a Selectivity in [2] of 5.
In assay [7], `Cc1c(C(=O)NCC(C)C)nn(-c2ccc(Cl)cc2Cl)c1-c1ccc(Cl)cc1` came in with a Kb of 0.0212 µM. Besides, the Emax in the assay filed under Rattus norvegicus [1] is -11. This molecule came in with a Selectivity in [2] of 61. Moreover, the EC50 in the assay listed under Rattus norvegicus [3] worked out at 7.54 µM.
In the assay filed under Rattus norvegicus [1], `CCCCCNC(=O)c1nn(-c2ccc(Cl)cc2Cl)c(-c2ccc(Cl)cc2)c1C` displayed an Emax of -7.4. Also, the EC50 in the assay listed under Rattus norvegicus [3] came out at 5.27 µM.
As to `CCCCCCNC(=O)c1nn(-c2ccc(Cl)cc2Cl)c(-c2ccc(Cl)cc2)c1C`, the Emax in the assay filed under Rattus norvegicus [1] was -13. Besides, in [8], the Kb was found to be 0.0154 µM. The Selectivity in assay [2] was 378. Further, a half-maximal effect in the assay filed under Rattus norvegicus [3] (EC50) was put at 29.4 µM.
